Results from ChEMBL document CHEMBL4052832, “Selective Inhibitors of Human Neuraminidase 3” (J Med Chem, 2018).
≈ marks a conversion by molar mass, not a printed value. Calls of active or inactive are those of the source. The calls are words filed in the database; no cut-off is given here.

Experiments:
[1] = molecular target: T1, Sialidase-1 (Homo sapiens, UniProt Q99519); test: Inhibition of human CathA-IRES-6His-tagged NEU1 expressed in HEK293T cells using 4MU-NANA as substrate preincubated for 15 mins followed by substrate addition measured after 30 mins by fluorescence based assay; assay type: cell-based, HEK-293T
[2] = molecular target: T2, Sialidase-4 (Homo sapiens, UniProt Q8WWR8); test: Inhibition of human N-terminal MBP-fused NEU4 expressed in Escherichia coli using 4MU-NANA as substrate preincubated for 15 mins followed by substrate addition measured after 30 mins by fluorescence based assay
T2 sequence (Q8WWR8 whole entry): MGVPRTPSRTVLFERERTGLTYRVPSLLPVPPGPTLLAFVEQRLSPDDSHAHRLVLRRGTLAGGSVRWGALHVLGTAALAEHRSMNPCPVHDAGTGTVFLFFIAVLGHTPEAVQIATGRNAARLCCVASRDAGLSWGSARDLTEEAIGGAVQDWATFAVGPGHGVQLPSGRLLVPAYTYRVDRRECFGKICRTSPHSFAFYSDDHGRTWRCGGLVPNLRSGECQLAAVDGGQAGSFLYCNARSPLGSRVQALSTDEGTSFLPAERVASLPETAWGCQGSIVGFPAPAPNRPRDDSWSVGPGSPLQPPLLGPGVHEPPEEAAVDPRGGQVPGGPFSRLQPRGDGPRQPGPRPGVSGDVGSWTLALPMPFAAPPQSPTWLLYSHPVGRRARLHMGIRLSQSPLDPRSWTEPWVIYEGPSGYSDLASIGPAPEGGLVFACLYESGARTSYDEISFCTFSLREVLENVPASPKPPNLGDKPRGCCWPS

[3] = molecular target: T3, Sialidase-3 (Homo sapiens, UniProt Q9UQ49); test: Inhibition of human N-terminal MBP-fused NEU3 expressed in Escherichia coli using 4MU-NANA as substrate preincubated for 15 mins followed by substrate addition measured after 30 mins by fluorescence based assay
T3 sequence (Q9UQ49 whole entry): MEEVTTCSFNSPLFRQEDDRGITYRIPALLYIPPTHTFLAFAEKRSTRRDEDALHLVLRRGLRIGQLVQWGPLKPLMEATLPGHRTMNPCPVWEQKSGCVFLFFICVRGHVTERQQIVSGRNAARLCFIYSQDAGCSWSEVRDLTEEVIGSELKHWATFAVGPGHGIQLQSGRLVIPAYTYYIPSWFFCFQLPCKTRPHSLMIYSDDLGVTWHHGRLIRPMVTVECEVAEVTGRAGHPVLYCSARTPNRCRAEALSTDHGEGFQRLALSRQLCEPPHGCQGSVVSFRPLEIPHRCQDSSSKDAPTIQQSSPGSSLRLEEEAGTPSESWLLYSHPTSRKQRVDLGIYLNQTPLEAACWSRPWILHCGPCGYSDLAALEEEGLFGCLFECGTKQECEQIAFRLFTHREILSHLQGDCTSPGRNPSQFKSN

[4] = molecular target: T3, Sialidase-3; test: Inhibition of human N-terminal MBP-fused NEU3 expressed in Escherichia coli using GM3 as substrate preincubated for 15 mins followed by substrate addition measured after 30 mins by fluorescence based assay
Procedure, shortened: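 GM3 hydrolysis in 0.1 M sodium acetate pH 4.5. Serially diluted inhibitors preincubated with enzyme 15 min at 0 °C, then GM3 added to 500 μM for 30 min at 37 °C. Quenched with fresh 0.2 M sodium borate pH 10.2, then malononitrile added to form a fluorescent adduct with freed sialic acid; ex 357/em 434 nm.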

[5] = molecular target: Sialidase-1 (Mus musculus) (UniProt O35657); test: Inhibition of NEU1 in NEU3/NEU4 double knockout C57BL6 mouse brain homogenate up to 150 uM using 4MU-NANA as substrate after 30 mins
Procedure, shortened: (§1)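 Brains from 12-week-old WT, neu1−/−, neu3−/− or neu3−/−neu4−/− mice, snap-frozen and homogenized in water; protein by Bradford. Acidic neuraminidase assayed at pH 4.6 using homogenate equal to 300 μg protein, inhibitor 0–150 μM and 200 μM 4MU-NANA, 37 °C for 30 min. Stopped with 0.4 M glycine pH 10.5. Activity relative to no-inhibitor, mean ± SD of 6–12 experiments.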

[6] = molecular target: T3, Sialidase-3; test: Inhibition of human N-terminal MBP-fused NEU3 expressed in Escherichia coli using 4MU-NANA as substrate preincubated for 15 mins followed by substrate addition measured every minute for 30 mins by fluorescence based assay
[7] = molecular target: T1, Sialidase-1; test: Inhibition of human CathA-IRES-6His-tagged NEU1 expressed in HEK293T cells using 4MU-NANA as substrate preincubated for 15 mins followed by substrate addition measured every minute for 30 mins by fluorescence based assay; assay type: cell-based; settings: hek-293t
Procedure, shortened: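 Ki determination. Enzyme preincubated with serially diluted inhibitor 15 min at 0 °C, then serial 4MU-NANA concentrations added.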

[8] = molecular target: T4, Sialidase NEU3/NEU4 (Mus musculus) (UniProt Q9JMH7+Q8BZL1); test: Inhibition of NEU3/NEU4 in NEU1 knockout C57BL6 mouse brain homogenate assessed as residual activity using 4MU-NANA as substrate after 30 mins relative to control; procedure, shortened: as §1
[9] = molecular target: Sialidase-1 (Mus musculus) (UniProt O35657); test: Inhibition of NEU1 in C57BL6 mouse brain homogenate assessed as residual activity at 10 uM using 4MU-NANA as substrate after 30 mins relative to control; procedure, shortened: as §1
[10] = Octanol-water partition coefficient, log D of compound at pH 7.4 at 10 uM after 2 hrs by LC-MS based shake flask analysis; assay type: physicochemical
Procedure, shortened: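 Shake-flask log D at pH 7.4. Octanol and 0.1 M Tris-HCl pH 7.4, mutually saturated. Compound at 10 μM in buffer with 0.1% DMSO, at two octanol:buffer ratios, each in triplicate.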

[11] = Kinetic solubility of compound in Prisma HT 6.5 buffer at pH 7.4 at 10 mM incubated in supersonic bath for 30 mins measured after 24 hrs by LC-MS analysis; assay type: physicochemical; settings: pH 6.5, in the assay text read “at pH 6.5” for “at pH 7.4”, read-out: Kinetic_solubility
Procedure, shortened: (§2)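 Kinetic solubility. 10 mM DMSO stock diluted 1:100 into 0.1 M Tris-HCl pH 7.4, Prisma HT buffer, or 0.9% NaCl in water (final 1% DMSO). Sonicated 30 min at 25 °C, equilibrated 24 h at 25 °C, filtered (0.2 μm), diluted in MeOH and analysed by LC-MS. Single measurements.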

[12] = Kinetic solubility of compound in 0.9% NaCl at 10 mM incubated in supersonic bath for 30 mins measured after 24 hrs by LC-MS analysis; assay type: physicochemical; settings: read-out: Kinetic_solubility; procedure, shortened: as §2
[13] = Kinetic solubility of compound in Tris-HCl buffer at pH 7.4 at 10 mM incubated in supersonic bath for 30 mins measured after 24 hrs by LC-MS analysis; assay type: physicochemical; settings: Tris-HCl buffer, pH 7.4; read-out: Kinetic_solubility; procedure, shortened: as §2
[14] = Apparent permeability from apical side to basolateral side in human Caco2 cells at 62.5 uM after 30 mins by LC-MS analysis; assay type: ADME, cell-based; settings: Caco-2
Procedure, shortened: (§3)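 Caco-2 monolayer permeation run in triplicate in the apical-to-basolateral and basolateral-to-apical directions. Compound at 62.5 μM in the donor chamber with 0.6% DMSO. Samples taken at 30 min for LC-MS. Papp = (dQ/dt)/(A × c0). Efflux ratio is Papp b→a over Papp a→b.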

[15] = Efflux ratio of apparent permeability from basolateral to apical side over apical to basolateral side of human Caco2 cells at 62.5 uM after 30 mins by LC-MS analysis; assay type: ADME, cell-based; settings: Caco-2; procedure, shortened: as §3
[16] = Half life in human liver microsomes at 20 uM by LC-MS analysis; assay type: ADME, microsome
[17] = Apparent permeability from basolateral side to apical side in human Caco2 cells at 62.5 uM after 30 mins by LC-MS analysis; assay type: ADME, cell-based; settings: Caco-2; procedure, shortened: as §3
[18] = molecular target: T4, Sialidase NEU3/NEU4 (Mus musculus); test: Inhibition of NEU3/NEU4 in NEU1 knockout C57BL6 mouse brain homogenate using 4MU-NANA as substrate after 30 mins; procedure, shortened: as §1
[19] = molecular target: T2, Sialidase-4; test: Inhibition of human N-terminal MBP-fused NEU4 expressed in Escherichia coli using GM3 as substrate preincubated for 15 mins followed by substrate addition measured after 30 mins by fluorescence based assay
[20] = molecular target: Sialidase-1 (Mus musculus) (UniProt O35657); test: Inhibition of NEU1 in C57BL6 mouse brain homogenate assessed as residual activity at 50 uM using 4MU-NANA as substrate after 30 mins relative to control; procedure, shortened: as §1
[21] = Inhibition in C57BL6 mouse brain homogenate at 10 uM using 4MU-NANA as substrate after 30 mins relative to control
[22] = molecular target: Sialidase-1 (Mus musculus) (UniProt O35657); test: Inhibition of NEU1 in C57BL6 mouse brain homogenate using 4MU-NANA as substrate at 150 uM after 30 mins; procedure, shortened: as §1
[23] = molecular target: T2, Sialidase-4; test: Inhibition of human N-terminal MBP-fused NEU4 expressed in Escherichia coli using 4MU-NANA as substrate preincubated for 15 mins followed by substrate addition measured every minute for 30 mins by fluorescence based assay
[24] = molecular target: Sialidase NEU1/NEU4 (Mus musculus) (UniProt O35657+Q8BZL1); test: Inhibition of NEU1/NEU4 in NEU3 knockout C57BL6 mouse brain homogenate up to 150 uM using 4MU-NANA as substrate after 30 mins relative to control; procedure, shortened: as §1

T4 sequence (Q8BZL1 whole entry, looked up): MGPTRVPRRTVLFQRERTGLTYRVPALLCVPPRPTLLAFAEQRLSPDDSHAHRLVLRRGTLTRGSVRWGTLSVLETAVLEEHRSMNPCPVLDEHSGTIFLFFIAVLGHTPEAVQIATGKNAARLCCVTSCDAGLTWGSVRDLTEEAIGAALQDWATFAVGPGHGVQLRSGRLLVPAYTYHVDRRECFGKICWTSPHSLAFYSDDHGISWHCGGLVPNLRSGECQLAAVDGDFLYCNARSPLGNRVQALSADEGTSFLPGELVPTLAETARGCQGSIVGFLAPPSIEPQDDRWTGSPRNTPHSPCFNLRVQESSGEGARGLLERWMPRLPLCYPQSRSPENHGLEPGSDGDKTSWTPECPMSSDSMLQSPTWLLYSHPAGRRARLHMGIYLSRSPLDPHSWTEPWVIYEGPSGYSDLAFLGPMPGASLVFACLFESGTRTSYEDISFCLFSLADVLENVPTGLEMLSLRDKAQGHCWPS
T4 sequence (Q9JMH7 whole entry, looked up): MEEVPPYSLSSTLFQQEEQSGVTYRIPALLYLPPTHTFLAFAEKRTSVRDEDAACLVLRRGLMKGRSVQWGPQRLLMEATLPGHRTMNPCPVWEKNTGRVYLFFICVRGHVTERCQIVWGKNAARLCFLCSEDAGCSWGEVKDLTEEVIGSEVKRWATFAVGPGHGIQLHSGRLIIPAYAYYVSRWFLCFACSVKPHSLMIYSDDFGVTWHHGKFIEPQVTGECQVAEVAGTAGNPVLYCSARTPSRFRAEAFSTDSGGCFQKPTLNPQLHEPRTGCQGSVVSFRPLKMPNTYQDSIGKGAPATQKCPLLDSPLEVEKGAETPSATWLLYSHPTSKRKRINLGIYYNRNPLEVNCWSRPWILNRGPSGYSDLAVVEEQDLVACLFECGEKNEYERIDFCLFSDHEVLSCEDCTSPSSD

Compound | IC50 [1] [µM] | IC50 [2] [µM] | IC50 [3] [µM] | logD at 2 h, 10 µM [10] | solubility kinetic at 24 h, 10000 µM [11] [µg/mL] | solubility kinetic at 24 h, 10000 µM [12] [µg/mL] | solubility kinetic at 24 h, 10000 µM [13] [µg/mL] | also measured
CC(=O)N[C@H]1[C@H]([C@H](O)[C@H](O)Cn2cc(-c3ccc(C(=O)O)cc3)nn2)OC(C(=O)O)=C[C@@H]1NC(=N)N | > 500 | 24 | 0.61 | – | – | – | – | –
CC(=O)N[C@H]1[C@H]([C@H](O)[C@H](O)Cn2cc(-c3ccc(C(=O)O)cc3)nn2)OC(C(=O)O)=C[C@@H]1O | 240 | 3 | 1.1 | – | – | – | – | –
CC(=O)N[C@H]1[C@H]([C@H](O)[C@H](O)Cn2cc(-c3ccc(-c4ccccc4)cc3)nn2)OC(C(=O)O)=C[C@@H]1NC(=N)N | > 500 | – | 0.58 | 1.2 | – | – | – | IC50 [4]: 3.8 µM; inhibition [5]: inactive; Ki [6]: 0.32 µM; Ki [7]: Not Active; Activity [8]: 60%; Activity [9]: 85%
CCOC(=O)C1=C[C@H](O)[C@@H](NC(C)=O)[C@H]([C@H](O)[C@H](O)Cn2cc(-c3ccc(-c4ccccc4)cc3)nn2)O1 | – | – | – | 3.4 | 3.2 (≈ 6.12 µM) | 3.7 (≈ 7.08 µM) | 13.8 (≈ 26.4 µM) | –
CCCOC(=O)C1=C[C@H](O)[C@@H](NC(C)=O)[C@H]([C@H](O)[C@H](O)Cn2cc(-c3ccc(-c4ccccc4)cc3)nn2)O1 | – | – | – | – | 1.7 (≈ 3.17 µM) | 2.4 (≈ 4.47 µM) | 2.8 (≈ 5.22 µM) | –
CCCCOC(=O)C1=C[C@H](O)[C@@H](NC(C)=O)[C@H]([C@H](O)[C@H](O)Cn2cc(-c3ccc(-c4ccccc4)cc3)nn2)O1 | – | – | – | 3.8 | 3.2 (≈ 5.81 µM) | 5 (≈ 9.08 µM) | 3.9 (≈ 7.08 µM) | Papp A→B at 0.5 h, 62.5 µM [14]: 3.2 nm/s; efflux ratio at 0.5 h, 62.5 µM [15]: 6.7; half-life at 20 µM [16]: > 1.5 h; Papp B→A at 0.5 h, 62.5 µM [17]: 22 nm/s
CC(=O)N[C@H]1[C@H]([C@H](O)[C@H](O)Cn2cc(-c3ccc(-c4ccccc4)cc3)nn2)OC(C(=O)O)=C[C@@H]1O | > 500 | 0.52 | 0.7 | – | – | – | – | inhibition [18]: Active; IC50 [19]: 3.7 µM; IC50 [4]: 12 µM; inhibition [5]: inactive; Activity [20]: 60%; Ki [6]: 0.28 µM; inhibition [21]: < 70%; Ki [7]: Not Active; inhibition [22]: inactive; Ki [23]: 0.26 µM; inhibition [24]: 20%
CC(=O)N[C@H]1[C@H]([C@H](O)[C@H](O)Cn2cc(-c3ccc(C(=O)O)cc3)nn2)OC(C(=O)O)=C[C@@H]1N=[N+]=[N-] | > 500 | – | – | – | – | – | – | –
